Experimental data as given in ChEMBL document CHEMBL3621126, “Difluoromethyl ketones: Potent inhibitors of wild type and carbamate-insensitive G119S mutant Anopheles gambiae acetylcholinesterase” (Bioorg Med Chem Lett, 2015).
pIC50, pKi: −log10 of the molar value.

Target: T1, Acetylcholinesterase (Anopheles gambiae, UniProt Q869C3)
Assay: Inhibition of recombinant Anopheles gambiae wild type AChE after 10 mins by Ellman assay
Details: not given

T1 sequence (Q869C3 whole entry): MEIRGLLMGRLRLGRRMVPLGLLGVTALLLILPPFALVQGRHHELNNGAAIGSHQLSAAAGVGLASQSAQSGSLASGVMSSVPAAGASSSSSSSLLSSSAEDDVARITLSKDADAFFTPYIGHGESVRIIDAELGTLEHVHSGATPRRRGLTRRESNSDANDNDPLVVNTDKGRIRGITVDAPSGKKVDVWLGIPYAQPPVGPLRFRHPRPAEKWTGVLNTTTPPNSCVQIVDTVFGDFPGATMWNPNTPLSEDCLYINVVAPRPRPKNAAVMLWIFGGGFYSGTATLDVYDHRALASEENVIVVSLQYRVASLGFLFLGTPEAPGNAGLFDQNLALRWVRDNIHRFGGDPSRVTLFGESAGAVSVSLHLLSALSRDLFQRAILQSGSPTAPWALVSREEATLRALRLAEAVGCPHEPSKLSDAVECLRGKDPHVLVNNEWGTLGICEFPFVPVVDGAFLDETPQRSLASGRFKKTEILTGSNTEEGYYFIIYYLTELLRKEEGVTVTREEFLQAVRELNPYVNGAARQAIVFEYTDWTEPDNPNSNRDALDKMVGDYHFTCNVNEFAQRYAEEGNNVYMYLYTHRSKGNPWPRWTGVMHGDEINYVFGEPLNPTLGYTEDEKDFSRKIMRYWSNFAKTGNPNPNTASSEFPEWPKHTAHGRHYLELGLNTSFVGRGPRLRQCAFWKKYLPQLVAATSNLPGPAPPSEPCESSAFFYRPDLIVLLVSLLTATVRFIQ

Row | Compound | pIC50
1 | CC(C)Cn1cc(C(=O)CF)cn1 | < 5.00
2 | O=C(c1cnn(C2CCCC2)c1)C(F)(F)F | 8.54
3 | CCC(CC)n1cc(C(=O)CF)cn1 | 6.45
4 | CCC(CC)n1cc(C(=O)C(F)(F)F)cn1 | 8.56
5 | CC(C)Cn1cc(C(=O)C(F)F)cn1 | 5.52
6 | CC(C)Cn1cc(C(=O)C(F)(F)F)cn1 | 6.02
7 | O=C(c1cnn(C2CCCC2)c1)C(F)F | 6.97
8 | CCCC(C)n1cc(C(=O)CF)cn1 (stereo not drawn) | 5.45
9 | CC(C)n1cc(C(=O)C(F)F)cn1 | 6.45
10 | CCCC(C)n1cc(C(=O)C(F)F)cn1 (stereo not drawn) | 7.63

Target: T2, Acetylcholinesterase (Homo sapiens, UniProt P22303)
Assay: Inhibition of recombinant human AChE after 10 mins by Ellman assay
Details: not given

T2 sequence (P22303 whole entry): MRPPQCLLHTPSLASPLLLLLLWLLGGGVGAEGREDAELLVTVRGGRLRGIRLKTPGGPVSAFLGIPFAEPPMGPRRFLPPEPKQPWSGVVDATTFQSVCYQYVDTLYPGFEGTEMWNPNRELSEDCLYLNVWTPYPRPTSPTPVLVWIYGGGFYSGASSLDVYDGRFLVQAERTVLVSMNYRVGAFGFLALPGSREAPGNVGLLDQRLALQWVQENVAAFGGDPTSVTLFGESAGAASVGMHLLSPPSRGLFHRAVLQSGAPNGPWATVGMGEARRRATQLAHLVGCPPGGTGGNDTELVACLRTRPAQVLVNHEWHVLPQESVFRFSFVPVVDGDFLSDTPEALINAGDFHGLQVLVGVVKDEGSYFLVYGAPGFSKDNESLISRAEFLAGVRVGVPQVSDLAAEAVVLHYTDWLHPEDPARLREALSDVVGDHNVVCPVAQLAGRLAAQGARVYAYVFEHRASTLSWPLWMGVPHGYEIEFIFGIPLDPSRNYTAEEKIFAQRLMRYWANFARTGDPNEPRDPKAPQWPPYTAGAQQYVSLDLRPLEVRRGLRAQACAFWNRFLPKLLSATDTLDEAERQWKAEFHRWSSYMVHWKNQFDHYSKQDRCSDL

Row | Compound | pIC50
11 | CC(C)Cn1cc(C(=O)CF)cn1 | < 5.00
12 | O=C(c1cnn(C2CCCC2)c1)C(F)(F)F | 8.28
13 | CCC(CC)n1cc(C(=O)CF)cn1 | 5.28
14 | CCC(CC)n1cc(C(=O)C(F)(F)F)cn1 | 8.42
15 | CC(C)Cn1cc(C(=O)C(F)F)cn1 | 5.01
16 | CC(C)Cn1cc(C(=O)C(F)(F)F)cn1 | 6.23
17 | O=C(c1cnn(C2CCCC2)c1)C(F)F | 6.68
18 | CCCC(C)n1cc(C(=O)CF)cn1 (stereo not drawn) | 4.62
19 | CC(C)n1cc(C(=O)C(F)F)cn1 | 6.10
20 | CCCC(C)n1cc(C(=O)C(F)F)cn1 (stereo not drawn) | 6.83
21 | CC(C)(C)c1cccc(C(=O)C(F)F)c1 | 8.22

Test system: Anopheles gambiae
Assay: Insecticidal activity against Anopheles gambiae G3 assessed as mortality at 50 ng/insect after 24 hrs (reference value: 11 +/- 4%)
Format: functional
Details: not given

Row | Compound | mortality [%]
22 | CCC(CC)n1cc(C(=O)C(F)(F)F)cn1 | 65

Test system: Anopheles gambiae
Assay: Ratio of IC50 for recombinant Anopheles gambiae AChE G119S mutant to IC50 for recombinant wild type Anopheles gambiae AChE after 60 mins
Details: not given

Row | Compound | Ratio IC50
23 | CCC(CC)n1cc(C(=O)C(F)(F)F)cn1 | 2500

Target: T2, Acetylcholinesterase
Assay: Inhibition of recombinant human AChE after 60 mins by Ellman assay
Details: not given

Row | Compound | pIC50
24 | CC(C)Cn1cc(C(=O)CF)cn1 | < 5.00
25 | O=C(c1cnn(C2CCCC2)c1)C(F)(F)F | 8.21
26 | CCC(CC)n1cc(C(=O)CF)cn1 | 5.28
27 | CCC(CC)n1cc(C(=O)C(F)(F)F)cn1 | 8.64
28 | CC(C)Cn1cc(C(=O)C(F)F)cn1 | 4.96
29 | CC(C)Cn1cc(C(=O)C(F)(F)F)cn1 | 6.17
30 | O=C(c1cnn(C2CCCC2)c1)C(F)F | 6.61
31 | CCCC(C)n1cc(C(=O)CF)cn1 (stereo not drawn) | 4.75
32 | CC(C)n1cc(C(=O)C(F)F)cn1 | 6.06
33 | CCCC(C)n1cc(C(=O)C(F)F)cn1 (stereo not drawn) | 6.80

Target: Acetylcholinesterase (Anopheles gambiae) (UniProt Q869C3)
Assay: Inhibition of recombinant Anopheles gambiae wild type AChE by Ellman assay
Details: TDE = time-dependent effect
In short: (§1)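 Modified Ellman assay in microtiter plates with recombinant enzymes (human AChE, wild-type or G119S Anopheles gambiae AChE). Inhibitor preincubated 10 or 60 min at 23 ± 1°C, pH 7.7, 0.1% (v/v) DMSO, before adding substrate. Ten inhibitor concentrations were run alongside inhibitor-free control wells. IC50 was taken from sigmoidal plots of residual activity (v/v0) vs [I].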

Sequence of Acetylcholinesterase (Anopheles gambiae) (Q869C3 39-737 limits assumed): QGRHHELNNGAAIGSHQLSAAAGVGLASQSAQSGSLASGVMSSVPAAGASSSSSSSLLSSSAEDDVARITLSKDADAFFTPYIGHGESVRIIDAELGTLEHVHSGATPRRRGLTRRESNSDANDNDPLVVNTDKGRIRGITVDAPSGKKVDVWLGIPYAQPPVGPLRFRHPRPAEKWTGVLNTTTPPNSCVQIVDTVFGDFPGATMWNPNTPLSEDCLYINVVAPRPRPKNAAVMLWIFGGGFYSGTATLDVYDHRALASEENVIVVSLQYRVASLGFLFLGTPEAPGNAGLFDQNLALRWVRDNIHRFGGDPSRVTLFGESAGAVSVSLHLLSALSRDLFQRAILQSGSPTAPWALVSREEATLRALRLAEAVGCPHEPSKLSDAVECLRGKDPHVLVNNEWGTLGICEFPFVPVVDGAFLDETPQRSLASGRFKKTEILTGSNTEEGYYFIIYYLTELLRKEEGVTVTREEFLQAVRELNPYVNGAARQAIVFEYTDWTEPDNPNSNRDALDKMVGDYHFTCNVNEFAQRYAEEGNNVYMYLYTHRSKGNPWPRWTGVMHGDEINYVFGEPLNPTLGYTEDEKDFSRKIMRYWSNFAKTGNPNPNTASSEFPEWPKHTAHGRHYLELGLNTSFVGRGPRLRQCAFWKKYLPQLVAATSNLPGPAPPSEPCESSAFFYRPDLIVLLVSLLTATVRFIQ

Row | Compound | inhibition
34 | O=C(c1cnn(C2CCCC2)c1)C(F)(F)F | tde
35 | CCC(CC)n1cc(C(=O)C(F)(F)F)cn1 | tde
36 | CC(C)Cn1cc(C(=O)C(F)(F)F)cn1 | tde

Test system: not listed separately
Assay: Inhibition of Anopheles gambiae AChE G119S mutant after 10 mins by Ellman assay
Details: not given

Row | Compound | pIC50
37 | CC(C)Cn1cc(C(=O)CF)cn1 | < 5.00
38 | O=C(c1cnn(C2CCCC2)c1)C(F)(F)F | < 5.00
39 | CCC(CC)n1cc(C(=O)CF)cn1 | 5.52
40 | CCC(CC)n1cc(C(=O)C(F)(F)F)cn1 | < 5.00
41 | CC(C)Cn1cc(C(=O)C(F)F)cn1 | < 5.00
42 | CC(C)Cn1cc(C(=O)C(F)(F)F)cn1 | < 5.00
43 | O=C(c1cnn(C2CCCC2)c1)C(F)F | 5.49
44 | CC(C)(C)c1cccc(C(=O)CF)c1 | < 5.00
45 | CCCC(C)n1cc(C(=O)CF)cn1 (stereo not drawn) | < 5.00
46 | CC(C)n1cc(C(=O)C(F)F)cn1 | 5.08
47 | CCCC(C)n1cc(C(=O)C(F)F)cn1 (stereo not drawn) | 6.10

Test system: not listed separately
Assay: Inhibition of recombinant Anopheles gambiae AChE G119S mutant after 60 mins by Ellman assay
Details: not given

Row | Compound | pIC50
48 | CC(C)Cn1cc(C(=O)CF)cn1 | < 5.00
49 | O=C(c1cnn(C2CCCC2)c1)C(F)(F)F | 5.45
50 | CCC(CC)n1cc(C(=O)CF)cn1 | 5.52
51 | CCC(CC)n1cc(C(=O)C(F)(F)F)cn1 | 5.76
52 | CC(C)Cn1cc(C(=O)C(F)F)cn1 | < 5.00
53 | CC(C)Cn1cc(C(=O)C(F)(F)F)cn1 | < 5.00
54 | O=C(c1cnn(C2CCCC2)c1)C(F)F | 5.47
55 | CCCC(C)n1cc(C(=O)CF)cn1 (stereo not drawn) | < 5.00
56 | CC(C)n1cc(C(=O)C(F)F)cn1 | 5.08
57 | CCCC(C)n1cc(C(=O)C(F)F)cn1 (stereo not drawn) | 6.53

Test system: Anopheles gambiae
Assay: Insecticidal activity against Anopheles gambiae G3 assessed as fumigation mortality at 1000 ng/mL after 24 hrs by mason jar assay
Format: functional
Details: G3, 24 h
In short: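 Fumigation of adult G3 An. gambiae in a sealed 1 L vessel, with % mortality read after 24 h. Nominal concentration was calculated from the inhibitor mass delivered and the vessel volume.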

Row | Compound | mortality at 1 µg/mL [%]
58 | CCC(CC)n1cc(C(=O)CF)cn1 | 8
59 | CCC(CC)n1cc(C(=O)C(F)(F)F)cn1 | 86

Target: T2, Acetylcholinesterase
Assay: Inhibition of recombinant human AChE by Ellman assay
Details: TDE = time-dependent effect
In short: as §1

Row | Compound | inhibition
60 | O=C(c1cnn(C2CCCC2)c1)C(F)(F)F | tde
61 | CCC(CC)n1cc(C(=O)C(F)(F)F)cn1 | tde
62 | CC(C)Cn1cc(C(=O)C(F)(F)F)cn1 | tde

Target: T1, Acetylcholinesterase
Assay: Inhibition of recombinant Anopheles gambiae wild type AChE after 60 mins by Ellman assay
Details: not given

Row | Compound | pIC50
63 | CC(C)Cn1cc(C(=O)CF)cn1 | < 5.00
64 | O=C(c1cnn(C2CCCC2)c1)C(F)(F)F | 8.81
65 | CCC(CC)n1cc(C(=O)CF)cn1 | 6.47
66 | CCC(CC)n1cc(C(=O)C(F)(F)F)cn1 | 9.17
67 | CC(C)Cn1cc(C(=O)C(F)F)cn1 | 5.40
68 | CC(C)Cn1cc(C(=O)C(F)(F)F)cn1 | 5.98
69 | O=C(c1cnn(C2CCCC2)c1)C(F)F | 6.87
70 | CCCC(C)n1cc(C(=O)CF)cn1 (stereo not drawn) | 5.48
71 | CC(C)n1cc(C(=O)C(F)F)cn1 | 6.37
72 | CCCC(C)n1cc(C(=O)C(F)F)cn1 (stereo not drawn) | 7.54

Target: Acetylcholinesterase (Electrophorus electricus, UniProt O42275)
Assay: Inhibition of electric eel AChE
Details: not given

Sequence of Acetylcholinesterase (Electrophorus electricus, UniProt O42275) (O42275 whole entry): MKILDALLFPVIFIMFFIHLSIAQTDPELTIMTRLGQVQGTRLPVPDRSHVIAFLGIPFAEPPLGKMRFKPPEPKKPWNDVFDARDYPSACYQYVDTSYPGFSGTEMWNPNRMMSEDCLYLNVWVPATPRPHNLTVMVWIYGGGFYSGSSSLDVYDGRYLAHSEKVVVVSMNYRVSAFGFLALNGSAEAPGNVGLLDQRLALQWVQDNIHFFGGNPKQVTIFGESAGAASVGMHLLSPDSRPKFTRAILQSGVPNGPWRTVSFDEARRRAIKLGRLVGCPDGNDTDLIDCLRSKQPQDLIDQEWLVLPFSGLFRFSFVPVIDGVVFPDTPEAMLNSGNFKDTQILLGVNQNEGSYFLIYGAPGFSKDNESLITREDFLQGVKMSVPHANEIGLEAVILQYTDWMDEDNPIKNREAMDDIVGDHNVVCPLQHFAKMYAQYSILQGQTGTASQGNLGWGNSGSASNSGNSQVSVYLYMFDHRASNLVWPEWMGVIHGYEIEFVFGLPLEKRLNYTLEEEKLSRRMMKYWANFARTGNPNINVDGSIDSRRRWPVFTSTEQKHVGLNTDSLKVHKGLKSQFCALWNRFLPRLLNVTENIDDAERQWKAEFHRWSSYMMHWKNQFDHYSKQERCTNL

Row | Compound | pKi
73 | CC(=O)C(F)(F)CCC(C)(C)C | 8.80

Test system: Anopheles gambiae
Assay: Insecticidal activity against Anopheles gambiae G3 assessed as torsal contact toxicity by measuring mortality at 1000 ug/mL after 24 hrs by filter paper based method
Format: functional
Details: G3, 24 h
In short: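 Adult susceptible G3 An. gambiae were tested by the WHO treated-paper tarsal contact protocol. Papers were treated with ethanolic compound solutions at 1000 µg/mL and dried overnight. Mosquitoes were exposed 1 h and mortality recorded after 24 h.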

Row | Compound | mortality at 1000 µg/mL [%]
74 | CC(C)Cn1cc(C(=O)CF)cn1 | 20
75 | O=C(c1cnn(C2CCCC2)c1)C(F)(F)F | 40
76 | CCC(CC)n1cc(C(=O)CF)cn1 | 85
77 | CCC(CC)n1cc(C(=O)C(F)(F)F)cn1 | 40
78 | O=C(c1cnn(C2CCCC2)c1)C(F)F | 0
79 | CC(C)(C)c1cccc(C(=O)CF)c1 | 50
80 | CCCC(C)n1cc(C(=O)CF)cn1 (stereo not drawn) | 20
81 | CC(C)n1cc(C(=O)C(F)F)cn1 | 50
82 | CCCC(C)n1cc(C(=O)C(F)F)cn1 (stereo not drawn) | 0
83 | CC(C)(C)c1cccc(C(=O)C(F)F)c1 | 20
